Experiments:
[1] = biological target: Myosin light chain kinase 2, skeletal/cardiac muscle (Homo sapiens, UniProt Q9H1R3); assay: Inhibition of MYLK2 (unknown origin)
[2] = biological target: Tyrosine-protein kinase Fer (Homo sapiens, UniProt P16591); assay: Inhibition of FER (unknown origin)
[3] = biological target: Dual specificity protein kinase CLK3 (Homo sapiens, UniProt P49761); assay: Inhibition of CLK3 (unknown origin)
[4] = biological target: Serine/threonine-protein kinase B-raf (Homo sapiens, UniProt P15056); settings: dose 100.0 nM
[5] = biological target: Serine/threonine-protein kinase PAK 4 (Homo sapiens, UniProt O96013); settings: dose 100.0 nM
[6] = species: Homo sapiens; settings: dose 100.0 nM
[7] = biological target: Serine/threonine-protein kinase N1 (Homo sapiens, UniProt Q16512); assay: Inhibition of PKN1 (unknown origin)
[8] = biological target: Tyrosine-protein kinase Mer (Homo sapiens) (UniProt Q12866); settings: dose 100.0 nM
[9] = biological target: Ephrin type-A receptor 8 (Homo sapiens, UniProt P29322); assay: Inhibition of EPHA8 (unknown origin)
[10] = biological target: Dual specificity protein kinase CLK2 (Homo sapiens, UniProt P49760); assay: Inhibition of CLK2 (unknown origin)
[11] = biological target: Rho-associated protein kinase 2 (Homo sapiens, UniProt O75116); settings: dose 100.0 nM
[12] = biological target: Serine/threonine-protein kinase PAK 6 (Homo sapiens, UniProt Q9NQU5); assay: Inhibition of PAK6 (unknown origin)
[13] = biological target: Serine/threonine-protein kinase pim-1 (Homo sapiens, UniProt P11309); assay: Inhibition of PIM1 (unknown origin)
[14] = biological target: Homeodomain-interacting protein kinase 4 (Homo sapiens) (UniProt Q8NE63); settings: dose 100.0 nM
[15] = biological target: Phosphorylase b kinase gamma catalytic chain, liver/testis isoform (Homo sapiens, UniProt P15735); assay: Inhibition of PHKG2 (unknown origin)
[16] = biological target: Casein kinase I isoform gamma-1 (Homo sapiens, UniProt Q9HCP0); assay: Inhibition of CSNK1G1 (unknown origin)
[17] = biological target: Mitogen-activated protein kinase 8 (Homo sapiens) (UniProt P45983); settings: dose 100.0 nM
[18] = Antiproliferative activity against human CHRF-288-11 cells harboring JAK2T875N mutant measured after 72 hrs by Alamar blue staining based analysis; assay type: functional, cell-based; settings: CHRF-288-11, 72 h
Method in brief: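 Cells were exposed for 72 h at 37 °C under 5% CO2 to compound made up as DMSO stock and diluted in culture medium. Proliferation was then read by Alamar Blue.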

[19] = biological target: Aurora kinase C (Homo sapiens) (UniProt Q9UQB9); settings: dose 100.0 nM
[20] = biological target: Cyclin-dependent kinase 5/CDK5 activator 1 (Homo sapiens) (UniProt Q00535+Q15078); settings: dose 100.0 nM
[21] = biological target: Dual specificity protein kinase CLK1 (Homo sapiens, UniProt P49759); assay: Inhibition of CLK1 (unknown origin)
[22] = biological target: Vascular endothelial growth factor receptor 1 (Homo sapiens, UniProt P17948); assay: Inhibition of FLT1 (unknown origin)
[23] = system: RAF proto-oncogene serine/threonine-protein kinase (Homo sapiens), P04049 [Y340D]; settings: dose 100.0 nM
[24] = biological target: Dual specificity tyrosine-phosphorylation-regulated kinase 3 (Homo sapiens, UniProt O43781); assay: Inhibition of DYRK3 (unknown origin)
[25] = biological target: Serine/threonine-protein kinase PAK 2 (Homo sapiens, UniProt Q13177); assay: Inhibition of PAK2 (unknown origin)
[26] = biological target: Mitogen-activated protein kinase kinase kinase 9 (Homo sapiens, UniProt P80192); assay: Inhibition of MAP3K9 (unknown origin)
[27] = biological target: Leukocyte tyrosine kinase receptor (Homo sapiens, UniProt P29376); assay: Inhibition of LTK (unknown origin)
[28] = biological target: Signal transducer and activator of transcription 5A (Homo sapiens) (UniProt P42229); assay: Inhibition of STAT5 phosphorylation in human HEL cells by Western blot analysis; assay type: cell-based; settings: dose <= 1.0 µM
Method in brief: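 HEL cells were starved overnight in RPMI with 1% FCS, then exposed to compound for 2 h at 37 °C. Cells were lysed in RIPA buffer (50 mM HEPES pH 7.4, 150 mM NaCl, 1% Triton X-100, deoxycholate, 0.1% SDS) with protease and phosphatase inhibitors. Protein was quantified by Bradford assay and blots were developed by chemiluminescence. Membranes were stripped and reprobed for total STAT5.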

[29] = biological target: Tyrosine-protein kinase SYK (Homo sapiens, UniProt P43405); settings: dose 100.0 nM
[30] = biological target: Tyrosine-protein kinase Fes/Fps (Homo sapiens, UniProt P07332); assay: Inhibition of FES (unknown origin)
[31] = biological target: Mitogen-activated protein kinase 1 (Homo sapiens, UniProt P28482); assay: Inhibition of MAPK1 (unknown origin)
[32] = biological target: Serine/threonine-protein kinase Sgk3 (Homo sapiens, UniProt Q96BR1); assay: Inhibition of SGKL (unknown origin)
[33] = biological target: Death-associated protein kinase 3 (Homo sapiens, UniProt O43293); assay: Inhibition of DAPK3 (unknown origin)
[34] = biological target: SRSF protein kinase 3 (Homo sapiens, UniProt Q9UPE1); assay: Inhibition of STK23 (unknown origin)
[35] = biological target: Serine/threonine-protein kinase 26 (Homo sapiens, UniProt Q9P289); assay: Inhibition of MST4 (unknown origin)
[36] = biological target: RAF proto-oncogene serine/threonine-protein kinase (Homo sapiens, UniProt P04049, Y340D); assay: Inhibition of RAF1 Y340D (unknown origin)
[37] = biological target: ALK tyrosine kinase receptor (Homo sapiens, UniProt Q9UM73); assay: Inhibition of ALK (unknown origin)
[38] = system: BaF3; assay: Antiproliferative activity against mouse BaF3 cells harboring TEL-JAK3 measured after 72 hrs by Alamar blue staining based analysis; assay type: functional, cell-based; settings: BaF3, 72 h
Method in brief: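 Murine Ba/F3 cells carrying TEL/JAK2 or TEL/JAK3 fusions, grown in DMEM with 10% fetal calf serum. Compound stocks in DMSO were diluted in culture medium. Proliferation was read by Alamar Blue after 72 h incubation at 37 °C under 5% CO2.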

[39] = biological target: Tyrosine-protein kinase JAK2 (Homo sapiens) (UniProt O60674); settings: dose 100.0 nM
[40] = biological target: Tyrosine-protein kinase receptor TYRO3 (Homo sapiens) (UniProt Q06418); settings: dose 100.0 nM
[41] = biological target: Mitogen-activated protein kinase 11 (Homo sapiens, UniProt Q15759); assay: Inhibition of MAPK11 (unknown origin)
Chain of Mitogen-activated protein kinase 11 (Q15759 whole entry): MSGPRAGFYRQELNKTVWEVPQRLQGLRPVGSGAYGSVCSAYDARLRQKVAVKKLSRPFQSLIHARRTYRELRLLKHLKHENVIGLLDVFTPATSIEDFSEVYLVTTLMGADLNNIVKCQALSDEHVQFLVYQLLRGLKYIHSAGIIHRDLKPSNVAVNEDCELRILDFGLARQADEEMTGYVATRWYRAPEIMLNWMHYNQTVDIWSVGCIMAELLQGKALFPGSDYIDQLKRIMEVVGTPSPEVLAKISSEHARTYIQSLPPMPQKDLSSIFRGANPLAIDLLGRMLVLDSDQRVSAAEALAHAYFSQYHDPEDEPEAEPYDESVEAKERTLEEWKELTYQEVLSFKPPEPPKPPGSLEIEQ

Chain of Serine/threonine-protein kinase Sgk3 (Q96BR1 whole entry): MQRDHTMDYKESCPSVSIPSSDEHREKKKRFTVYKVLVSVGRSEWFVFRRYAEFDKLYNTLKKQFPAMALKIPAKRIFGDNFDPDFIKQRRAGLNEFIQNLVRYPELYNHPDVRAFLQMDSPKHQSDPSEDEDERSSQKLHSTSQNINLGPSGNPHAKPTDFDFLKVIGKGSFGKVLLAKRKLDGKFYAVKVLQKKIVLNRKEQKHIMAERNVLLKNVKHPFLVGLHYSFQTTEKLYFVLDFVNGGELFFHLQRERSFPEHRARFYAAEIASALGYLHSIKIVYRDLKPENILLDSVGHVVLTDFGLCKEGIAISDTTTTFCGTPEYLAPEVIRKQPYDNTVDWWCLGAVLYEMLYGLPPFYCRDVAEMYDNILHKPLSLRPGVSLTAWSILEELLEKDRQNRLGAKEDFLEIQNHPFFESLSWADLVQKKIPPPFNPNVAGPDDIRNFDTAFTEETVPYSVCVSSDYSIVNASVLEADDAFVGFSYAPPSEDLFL
Chain of Serine/threonine-protein kinase N1 (Q16512 whole entry): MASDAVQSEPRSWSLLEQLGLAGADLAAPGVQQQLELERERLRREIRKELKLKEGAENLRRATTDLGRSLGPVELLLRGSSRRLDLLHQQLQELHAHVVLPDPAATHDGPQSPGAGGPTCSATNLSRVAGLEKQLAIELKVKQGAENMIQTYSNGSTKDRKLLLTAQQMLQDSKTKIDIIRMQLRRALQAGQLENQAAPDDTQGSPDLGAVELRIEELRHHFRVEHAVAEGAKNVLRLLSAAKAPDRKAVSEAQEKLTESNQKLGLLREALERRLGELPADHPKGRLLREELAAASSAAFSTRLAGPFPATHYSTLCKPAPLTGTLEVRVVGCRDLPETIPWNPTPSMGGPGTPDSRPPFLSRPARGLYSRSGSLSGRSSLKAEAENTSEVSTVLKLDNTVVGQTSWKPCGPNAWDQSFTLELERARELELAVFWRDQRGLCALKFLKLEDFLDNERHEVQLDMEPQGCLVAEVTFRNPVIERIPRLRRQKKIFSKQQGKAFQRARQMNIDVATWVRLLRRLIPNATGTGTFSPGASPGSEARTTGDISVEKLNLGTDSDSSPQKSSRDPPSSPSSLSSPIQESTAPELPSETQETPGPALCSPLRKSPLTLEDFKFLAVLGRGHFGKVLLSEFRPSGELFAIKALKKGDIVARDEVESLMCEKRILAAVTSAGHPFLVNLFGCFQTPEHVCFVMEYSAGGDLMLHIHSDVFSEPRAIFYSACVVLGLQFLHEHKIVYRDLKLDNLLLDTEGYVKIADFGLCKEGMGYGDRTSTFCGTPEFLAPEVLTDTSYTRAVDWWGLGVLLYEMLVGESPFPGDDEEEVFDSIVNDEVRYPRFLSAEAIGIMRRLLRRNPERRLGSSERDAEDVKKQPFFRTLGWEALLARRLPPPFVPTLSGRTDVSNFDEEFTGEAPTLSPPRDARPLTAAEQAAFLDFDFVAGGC
Chain of Homeodomain-interacting protein kinase 4 (Homo sapiens) (Q8NE63 whole entry, canonical isoform): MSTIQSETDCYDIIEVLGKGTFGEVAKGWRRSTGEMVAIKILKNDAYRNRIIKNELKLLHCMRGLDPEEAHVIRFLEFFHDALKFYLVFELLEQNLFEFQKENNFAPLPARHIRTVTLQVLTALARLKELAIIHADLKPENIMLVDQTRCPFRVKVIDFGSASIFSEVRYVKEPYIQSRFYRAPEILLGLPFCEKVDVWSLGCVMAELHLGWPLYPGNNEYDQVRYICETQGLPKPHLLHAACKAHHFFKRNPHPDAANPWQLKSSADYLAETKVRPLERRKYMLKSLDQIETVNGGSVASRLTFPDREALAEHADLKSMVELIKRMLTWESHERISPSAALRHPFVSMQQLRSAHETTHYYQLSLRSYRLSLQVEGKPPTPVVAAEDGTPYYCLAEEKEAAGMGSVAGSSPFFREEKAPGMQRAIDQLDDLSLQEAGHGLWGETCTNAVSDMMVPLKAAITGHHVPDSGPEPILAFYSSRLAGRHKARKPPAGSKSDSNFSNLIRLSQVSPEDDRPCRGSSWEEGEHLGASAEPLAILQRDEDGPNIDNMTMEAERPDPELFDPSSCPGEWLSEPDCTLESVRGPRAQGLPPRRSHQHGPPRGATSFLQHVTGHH
Chain of Serine/threonine-protein kinase PAK 4 (O96013 whole entry, looked up): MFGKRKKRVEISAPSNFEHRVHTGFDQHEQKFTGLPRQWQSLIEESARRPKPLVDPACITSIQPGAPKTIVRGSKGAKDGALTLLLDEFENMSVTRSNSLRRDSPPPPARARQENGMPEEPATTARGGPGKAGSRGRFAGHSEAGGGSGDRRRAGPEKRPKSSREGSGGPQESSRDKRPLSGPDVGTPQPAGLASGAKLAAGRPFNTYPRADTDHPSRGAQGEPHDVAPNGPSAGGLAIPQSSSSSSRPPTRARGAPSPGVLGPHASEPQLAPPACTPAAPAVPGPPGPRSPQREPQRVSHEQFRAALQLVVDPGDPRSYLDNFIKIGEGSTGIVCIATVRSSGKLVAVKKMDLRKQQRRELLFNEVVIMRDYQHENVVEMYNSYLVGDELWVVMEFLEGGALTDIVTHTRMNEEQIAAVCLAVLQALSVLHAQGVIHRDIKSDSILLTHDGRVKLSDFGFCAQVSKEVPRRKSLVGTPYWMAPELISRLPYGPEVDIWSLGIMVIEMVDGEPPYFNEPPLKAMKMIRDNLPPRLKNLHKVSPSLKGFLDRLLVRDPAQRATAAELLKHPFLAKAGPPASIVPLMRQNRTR
Chain of Serine/threonine-protein kinase PAK 6 (Q9NQU5 whole entry): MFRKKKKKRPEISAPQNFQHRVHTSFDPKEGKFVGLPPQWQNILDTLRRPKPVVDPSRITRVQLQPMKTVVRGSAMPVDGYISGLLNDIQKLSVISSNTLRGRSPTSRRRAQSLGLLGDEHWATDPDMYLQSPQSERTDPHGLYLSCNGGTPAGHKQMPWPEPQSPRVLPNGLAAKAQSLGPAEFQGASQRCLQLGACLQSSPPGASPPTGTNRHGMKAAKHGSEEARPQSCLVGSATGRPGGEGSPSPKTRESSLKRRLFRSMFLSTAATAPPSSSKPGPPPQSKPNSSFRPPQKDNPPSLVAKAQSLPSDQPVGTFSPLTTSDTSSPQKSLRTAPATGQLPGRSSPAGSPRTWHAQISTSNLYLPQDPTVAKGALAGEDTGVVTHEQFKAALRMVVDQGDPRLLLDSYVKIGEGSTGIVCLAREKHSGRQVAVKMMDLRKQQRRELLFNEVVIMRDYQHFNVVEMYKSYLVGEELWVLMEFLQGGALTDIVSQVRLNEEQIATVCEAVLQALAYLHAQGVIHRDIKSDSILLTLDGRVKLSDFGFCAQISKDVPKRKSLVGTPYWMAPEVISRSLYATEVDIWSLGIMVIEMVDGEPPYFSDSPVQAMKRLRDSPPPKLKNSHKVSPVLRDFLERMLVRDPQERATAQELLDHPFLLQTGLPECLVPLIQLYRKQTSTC
Chain of Tyrosine-protein kinase Fer (P16591 whole entry): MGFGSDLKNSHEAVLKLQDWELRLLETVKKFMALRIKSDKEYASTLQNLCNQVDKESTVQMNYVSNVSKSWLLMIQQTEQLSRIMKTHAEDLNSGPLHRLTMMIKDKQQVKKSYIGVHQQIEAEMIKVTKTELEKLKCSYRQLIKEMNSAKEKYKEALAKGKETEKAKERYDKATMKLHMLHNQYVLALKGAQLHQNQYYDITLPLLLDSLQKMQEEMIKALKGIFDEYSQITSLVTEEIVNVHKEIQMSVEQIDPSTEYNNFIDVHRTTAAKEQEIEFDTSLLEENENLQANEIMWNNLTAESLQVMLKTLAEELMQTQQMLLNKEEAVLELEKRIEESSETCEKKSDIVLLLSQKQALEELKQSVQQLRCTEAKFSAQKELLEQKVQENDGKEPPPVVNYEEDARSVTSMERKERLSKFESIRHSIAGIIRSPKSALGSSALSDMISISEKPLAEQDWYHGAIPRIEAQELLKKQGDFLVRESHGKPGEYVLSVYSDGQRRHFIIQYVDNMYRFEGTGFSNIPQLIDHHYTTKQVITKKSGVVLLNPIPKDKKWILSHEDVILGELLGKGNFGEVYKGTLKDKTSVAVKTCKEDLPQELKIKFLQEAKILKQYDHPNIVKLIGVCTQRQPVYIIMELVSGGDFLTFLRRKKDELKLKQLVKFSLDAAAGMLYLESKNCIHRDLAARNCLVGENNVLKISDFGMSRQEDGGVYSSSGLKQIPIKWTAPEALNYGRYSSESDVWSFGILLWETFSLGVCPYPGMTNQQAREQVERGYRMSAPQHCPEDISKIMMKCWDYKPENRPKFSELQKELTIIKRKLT
Chain of Serine/threonine-protein kinase PAK 2 (Q13177 whole entry): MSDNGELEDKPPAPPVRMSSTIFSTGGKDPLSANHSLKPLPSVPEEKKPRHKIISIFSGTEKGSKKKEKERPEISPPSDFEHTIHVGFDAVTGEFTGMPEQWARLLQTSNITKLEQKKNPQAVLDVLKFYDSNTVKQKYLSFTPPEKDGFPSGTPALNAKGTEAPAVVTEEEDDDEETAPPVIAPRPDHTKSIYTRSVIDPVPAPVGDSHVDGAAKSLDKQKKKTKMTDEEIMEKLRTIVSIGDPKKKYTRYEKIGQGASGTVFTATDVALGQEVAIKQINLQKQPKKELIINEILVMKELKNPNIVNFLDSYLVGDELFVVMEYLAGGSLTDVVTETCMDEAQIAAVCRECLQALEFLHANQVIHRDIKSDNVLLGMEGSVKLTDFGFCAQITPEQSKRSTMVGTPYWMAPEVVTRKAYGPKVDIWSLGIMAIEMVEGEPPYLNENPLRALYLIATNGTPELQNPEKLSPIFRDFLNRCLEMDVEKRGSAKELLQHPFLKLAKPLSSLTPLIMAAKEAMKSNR

- IC50 [1]: < 1 µM
- IC50 [2]: > 1 µM
- IC50 [3]: > 1 µM
- inhibition [4]: < 50%
- inhibition [5]: < 50%
- inhibition [6]: > 50%
- IC50 [7]: < 1 µM
- inhibition [8]: < 50%
- IC50 [9]: > 1 µM
- IC50 [10]: > 1 µM
- inhibition [11]: > 50%
- IC50 [12]: > 1 µM
- IC50 [13]: > 1 µM
- inhibition [14]: < 50%
- IC50 [15]: > 1 µM
- IC50 [16]: > 1 µM
- inhibition [17]: > 50%
- inhibition [19]: < 50%
- inhibition [20]: < 50%
- IC50 [21]: < 1 µM
- IC50 [22]: > 1 µM
- inhibition [23]: < 50%
- IC50 [24]: > 1 µM
- IC50 [25]: > 1 µM
- IC50 [26]: < 1 µM
- IC50 [27]: > 1 µM
- inhibition [28]: Dose-Dependent Effect
- inhibition [29]: < 50%
- IC50 [30]: > 1 µM
- IC50 [31]: < 1 µM
- IC50 [32]: > 1 µM
- IC50 [34]: > 1 µM
- IC50 [35]: < 1 µM
- IC50 [36]: < 1 µM
- IC50 [37]: > 1 µM
- IC50 [38]: 2.35 µM
- inhibition [39]: > 50%
- inhibition [40]: < 50%
- IC50 [41]: > 1 µM
SMILES: N#CCNC(=O)c1ccc(-c2ccnc(Nc3ccc(N4CCOCC4)cc3)n2)cc1 [MOMELOTINIB]
- IC50 [18]: 0.001 µM
- IC50 [33]: > 1 µM

Reference: ChEMBL document CHEMBL5705885, “CYT387, a selective JAK1/JAK2 inhibitor: in vitro assessment of kinase selectivity and preclinical studies using cell lines and primary cells from polycythemia vera patients” (Leukemia, 2009)
